Source: ChEMBL document CHEMBL3286272, “Synthesis, biological, and biophysical studies of DAG-indololactones designed as selective activators of RasGRP” (Bioorg Med Chem, 2014)
Active and inactive are the calls of the source.

Tests used:
Assay type in all cases: cell-based
[1] = target: Protein kinase C delta type (Homo sapiens) (UniProt Q05655); experiment: Binding affinity to recombinant human GFP-tagged PKC-delta expressed in human LNCAP cells assessed as induction of protein translocation from plasma membrane to internal membrane at 1000 nM after 2 to 10 mins by confocal microscopic analysis
Chain of Protein kinase C delta type (Homo sapiens) (Q05655 whole entry, looked up): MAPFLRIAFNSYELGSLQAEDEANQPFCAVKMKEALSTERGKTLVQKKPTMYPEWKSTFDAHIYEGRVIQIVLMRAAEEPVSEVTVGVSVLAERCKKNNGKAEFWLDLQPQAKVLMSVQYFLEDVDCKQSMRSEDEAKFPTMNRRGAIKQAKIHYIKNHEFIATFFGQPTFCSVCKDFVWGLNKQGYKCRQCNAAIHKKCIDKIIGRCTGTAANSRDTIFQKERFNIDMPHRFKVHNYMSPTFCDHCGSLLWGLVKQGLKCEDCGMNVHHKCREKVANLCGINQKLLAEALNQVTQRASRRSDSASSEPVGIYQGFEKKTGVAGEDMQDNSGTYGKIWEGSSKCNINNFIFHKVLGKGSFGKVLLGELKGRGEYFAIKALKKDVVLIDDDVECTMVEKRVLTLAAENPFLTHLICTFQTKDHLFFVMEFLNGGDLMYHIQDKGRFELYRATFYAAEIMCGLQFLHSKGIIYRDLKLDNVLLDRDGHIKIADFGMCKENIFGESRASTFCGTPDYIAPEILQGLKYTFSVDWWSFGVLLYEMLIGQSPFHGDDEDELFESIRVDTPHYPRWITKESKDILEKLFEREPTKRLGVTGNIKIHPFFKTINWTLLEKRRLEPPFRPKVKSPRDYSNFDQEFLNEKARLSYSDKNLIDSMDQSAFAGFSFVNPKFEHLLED
Method in brief: (§1)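 Human GFP-PKCδ or GFP-RasGRP3 is expressed transiently in LNCaP cells, which were plated at 80,000 cells/ml, transfected after 48 h and imaged live 24 h after transfection. Cells are treated with ligand ([…]) or PMA (1000 nM). Confocal images (488 nm excitation, 500–530 nm emission) are taken every 30 s for 30 min. Representative images, n = 3–6.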

[2] = target: T1, Ras guanyl-releasing protein 3 (Homo sapiens) (UniProt Q8IV61); experiment: Binding affinity to recombinant human GFP-tagged RasGRP3 expressed in human LNCAP cells assessed as induction of protein translocation from plasma membrane to internal membrane at 1000 nM after 2 to 10 mins by confocal microscopic analysis; method in brief: as §1
T1 sequence (whole entry): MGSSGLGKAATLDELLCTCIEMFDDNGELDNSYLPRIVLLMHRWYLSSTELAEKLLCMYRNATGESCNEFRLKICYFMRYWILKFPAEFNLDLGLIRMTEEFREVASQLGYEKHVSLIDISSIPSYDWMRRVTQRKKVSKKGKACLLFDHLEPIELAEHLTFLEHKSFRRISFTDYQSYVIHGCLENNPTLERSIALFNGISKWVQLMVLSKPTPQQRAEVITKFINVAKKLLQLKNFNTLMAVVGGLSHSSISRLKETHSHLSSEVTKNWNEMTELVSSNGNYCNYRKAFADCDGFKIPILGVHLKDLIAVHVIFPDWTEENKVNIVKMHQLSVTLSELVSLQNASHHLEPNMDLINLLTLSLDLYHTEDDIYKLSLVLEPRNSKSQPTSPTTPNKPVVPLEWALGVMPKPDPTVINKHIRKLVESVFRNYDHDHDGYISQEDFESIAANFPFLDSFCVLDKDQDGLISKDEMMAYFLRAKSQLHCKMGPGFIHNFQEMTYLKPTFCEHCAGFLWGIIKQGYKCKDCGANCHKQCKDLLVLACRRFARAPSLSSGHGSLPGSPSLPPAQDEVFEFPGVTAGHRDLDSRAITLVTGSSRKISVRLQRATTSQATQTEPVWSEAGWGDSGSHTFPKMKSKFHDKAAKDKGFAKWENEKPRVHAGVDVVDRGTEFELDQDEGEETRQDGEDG

[3] = target: T1, Ras guanyl-releasing protein 3 (Homo sapiens); experiment: Activation of RasGRP3 (unknown origin) overexpressed in HEK293 cells assessed as protein phosphorylation at T133 at 0.1 to 30 uM after 30 mins by Western blot analysis
[4] = target: Protein kinase C delta type (Homo sapiens) (UniProt Q05655); experiment: Activation of PKC-delta in HEK293 cells assessed as protein phosphorylation at S299 at 0.1 to 30 uM after 30 mins by Western blot analysis
[5] = target: Protein kinase C delta type (Homo sapiens) (UniProt Q05655); experiment: Activation of PKC-delta in HEK293 cells overexpressing RasGRP3 assessed as protein phosphorylation at S299 at 0.1 to 30 uM after 30 mins by Western blot analysis
[6] = target: T1, Ras guanyl-releasing protein 3 (Homo sapiens); experiment: Activation of RasGRP3 (unknown origin) overexpressed in HEK293 cells assessed as ERK1/2 phosphorylation at 0.1 to 30 uM after 30 mins by Western blot analysis

Measured: Activity

CCCC(=O)O[C@@H]1[C@@H](C)[C@@]2(O)[C@@H](C=C(CO)C[C@]3(O)C(=O)C(C)=C[C@@H]23)[C@@H]2C(C)(C)[C@]12OC(=O)CCC
active: [1] | [2]

CCCCCCCCCCCCCC(=O)O[C@@H]1[C@@H](C)[C@@]2(O)[C@@H](C=C(CO)C[C@]3(O)C(=O)C(C)=C[C@@H]23)[C@@H]2C(C)(C)[C@]12OC(C)=O
active: [3] | [4] | [5] | [6] | [1] | [2]
